Assay results from EPA's CvTdb concentration-time database.

Legend:
human [1] = assay: concentration in expired air after dosing; negative times count back from the end of exposure; conditions: dosed: dichloromethane, inhalation, duration: 6 hr, male
Procedure, shortened: (§1)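 Points were largely digitised from plot screenshots with WebPlotDigitizer or otherwise copied from tables, and they remain in the units each source reported. They come from published in vivo toxicokinetic studies and two structured collections. Sampling and analytical methods follow each source and were often not reported.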

human [2] = assay: concentration in blood after dosing; negative times count back from the end of exposure; conditions: dosed: ethanol, inhalation, duration: 4 hr
Procedure, shortened: as §1

[C-]#[O+] [carbon monoxide]
concentration in expired air [ppm], human [1]
Conditions | 100 ppm | 350 ppm
0.083 h | 17.1 | 34.6
0.25 h | 16.2 | 32.5
0.5 h | 15.8 | 32.6
1 h | 15.7 | 33.3
1.5 h | 14.9 | 32.3
2 h | 14.6 | 30.9
3 h | 11.8 | 26.8
4 h | 10.8 | 25.1
6 h | 10 | 21.2
8 h | 9.1 | 16.9
16 h | 6.8 | 11.8
24 h | 4.3 | 5.6

concentration in expired air [ppm], human [1], during exposure
Conditions | -36 s | -6 h | -5.75 h | -5.5 h | -5 h | -4.5 h | -4 h | -3 h | -2 h | -1 h
100 ppm | 16.8 | 3.8 | 5.3 | 5.8 | 7 | 8.1 | 9 | 10.7 | 13.1 | 15.3
350 ppm | 36.1 | 4.2 | 6.5 | 7.6 | 10.5 | 13.3 | 16.1 | 20.9 | 25.9 | 31.1

CCO [ethanol]
concentration in blood [ng/mL], human [2]
Conditions | female | male
0.4897 h, 125 ppm | 60 | 62.3
0.4897 h, 250 ppm | – | 101
0.4897 h, 450 ppm | 158 | 201
0.4966 h, 750 ppm | 299 | 227
0.4966 h, 1000 ppm | 571 | 267
0.9954 h, 250 ppm | 74.2 | 67.1
1.002 h, 125 ppm | 42.9 | 40.8
1.002 h, 450 ppm | 101 | 112
1.002 h, 750 ppm | 153 | 94
1.002 h, 1000 ppm | 248 | 142

concentration in blood [ng/mL], human [2], during exposure
Conditions | -33 s | -8 s | -4 h | -3.002 h | -2.995 h | -1.007 h | -1 h
125 ppm, female | – | 179 | 35.6 | 165 | – | – | 158
125 ppm, male | – | 196 | 36.9 | 165 | – | – | 196
250 ppm, female | 451 | – | 78.9 | 374 | – | 445 | –
250 ppm, male | – | – | 42.9 | 468 | – | 457 | –
450 ppm, female | 1000 | – | 52.4 | 851 | – | – | 1000
450 ppm, male | 1090 | – | – | 851 | – | – | 905
750 ppm, female | – | 1620 | 65.5 | – | 1430 | – | 1860
750 ppm, male | – | 2060 | – | – | 1770 | – | 1510
1000 ppm, female | 2640 | – | 133 | – | 2300 | – | 2510
1000 ppm, male | 2920 | – | – | – | 2810 | – | 2360
